Screening data: PubChem BioAssay, Sanford-Burnham Center for Chemical Genomics
Diaphorase act – compounds boosting diaphorase resazurin reduction – biochemical, uHTS, resorufin fluorescence, counter-screen for diaphorase-coupled primary assays, primary screen | Diaphorase/resazurin coupled assay, 16 min; hits give high values; 1 = vehicle wells, 0 = NADH-free wells | activation factor at 20 µM | 190,000 tested, 0.005% active | AID 1229, 2008;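 active means diaphorase activity raised at least twofold by the compound at 20 µM; inactive means activation factor below 2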
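Material: purified diaphorase enzyme from Clostridium kluyveri; Also added: 0.114 mM NADH and 0.1 mM resazurin, final amounts; Doses: single compound dose of 20 µM, 1% DMSO final; Times: 16 min enzyme reaction, ambient temperature; Detection: resorufin fluorescence, excitation 544 nm, emission 590 nm; Measure: increased resorufin signal from activators or reducing compounds.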
PMI activator – activators of human PMI, primary screen, biochemical, fluorescence intensity, near-Km mannose 6-phosphate; Mannose-6-phosphate isomerase (Homo sapiens), P34949; purified human PMI, coupled resazurin fluorescence, 20 min; hits give high values; 1 = vehicle control, 0 substrate-free wells; activation factor at 20 µM; 190,000 tested, 0.005% active;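 active means activation factor of 2 or more at 20 µM, relative to plate controls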
Target sequence (P34949 whole entry, looked up): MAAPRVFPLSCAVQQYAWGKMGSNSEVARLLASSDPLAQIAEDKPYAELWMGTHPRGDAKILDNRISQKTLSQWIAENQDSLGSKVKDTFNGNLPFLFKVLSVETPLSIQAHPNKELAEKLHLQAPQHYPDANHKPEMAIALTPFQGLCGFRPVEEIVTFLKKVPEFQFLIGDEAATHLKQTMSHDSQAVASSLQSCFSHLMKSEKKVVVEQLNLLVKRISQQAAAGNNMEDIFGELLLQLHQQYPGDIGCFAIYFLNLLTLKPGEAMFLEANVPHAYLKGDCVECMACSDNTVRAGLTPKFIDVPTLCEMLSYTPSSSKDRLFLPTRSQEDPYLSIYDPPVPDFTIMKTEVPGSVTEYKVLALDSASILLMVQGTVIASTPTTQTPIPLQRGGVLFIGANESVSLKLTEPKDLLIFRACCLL
PMI act satM6P – human PMI activators, high substrate, primary screen, biochemical, fluorescence intensity, near-saturating mannose 6-phosphate. activation factor at 20 µM. 190,000 tested, 0.34% active. AID 1216, 2008. coupled PMI enzyme assay, resazurin fluorescence, 20 min; hits give high values; 1 = untreated enzyme, 0 = substrate-free blank;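 active means activation factor of 2 or more at 20 µM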
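Test system: human PMI in coupled enzyme assay; Input: PMI at 15 ng/mL final; Medium: HEPES buffer, pH 7.4; Schedule: 20 min incubation at room temperature; Technique: resorufin fluorescence at Ex 544/Em 590 nm; Compound: 20 µM single dose; Probe or stimulus: Near-saturating mannose-6-phosphate, 1.0 mM.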
G6PDH CS – L. mesenteroides G6PDH inhibitors, counter-screen for G6PDH-coupled screening assays, biochemical, Leuconostoc mesenteroides enzyme | inhibition, % at 5 µM | Purified L. mesenteroides G6PDH, diaphorase/resazurin coupled fluorescence, 45 min | glucose-6-phosphate dehydrogenase [Leuconostoc mesenteroides] | 200,000 tested, 0.12% active; in the data active means inhibition above about 50%
Diaphorase inh – diaphorase inhibitors and chemical oxidizers, primary screen, counter-screen for diaphorase-coupled primary assays, biochemical, uHTS, resorufin fluorescence; inhibition, % at 20 µM; 190,000 tested, 0.69% active; AID 1217, 2008; diaphorase resazurin-to-resorufin fluorescence, NADH, 16 min; bacterial (C. kluyveri) enzyme, not human;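 active means primary screen inhibition at 20 µM above a set limit, cut at about 50% in these data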;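 further: plate controls were DMSO with full reaction for no effect and wells lacking NADH for full effect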
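controls = No-NADH positive control and DMSO neutral control | system = Clostridium kluyveri diaphorase enzyme | timing = reaction incubation of 16 min at room temperature | signal = resorufin fluorescence 544/590 nm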
An asterisk follows results filed as active; . = no result given. Only some compounds are listed: those with a hit (about 1.1% of all), similar ones and a draw of the others.

SMILES	Diaphorase act	PMI activator	PMI act satM6P	G6PDH CS	Diaphorase inh
Cc1cccc(/C=N/NC(=O)C(C)Nc2cccc3ccccc23)n1 (centres undefined)	0.7	1.3	1.7	50*	28
Cc1ccc(NCc2ccc(O)c3ncccc23)cc1	0.3	0.5	0.2	43	70*
COC(=O)CC/C(O)=C1\C(=O)CC(C)(C)CC1=NCc1nc2ccccc2[nH]1	0.9	1	1.1	6	10
CNC(=O)COC(=O)c1ccccc1Nc1ccccc1	0.9	1	1	-5	14
CC(C(=O)Nc1cccnc1)C1Sc2ccccc2NC1=O (centres undefined)	0.8	0.9	0.7	22	16
CS(=O)(=O)N(CC(=O)N1CCC(C(N)=O)CC1)c1cc(C(F)(F)F)ccc1Cl	0.9	0.9	0.8	21	13
Cc1ccc2nc3c(cc(S(=O)(=O)c4ccccc4)c(=N)n3Cc3ccco3)c(=O)n2c1	0.5	1.3	1	-2	52*
COc1cnc(SCCC(F)=C(F)F)[nH]c1=O	0.9	1.2	1.1	1	14
CC(C)CC(=O)NC(=S)Nc1cccc2nsnc12	0.8	1.1	0.7	0	19
O=C(COC(=O)c1c2c(nc3ccccc13)CCN(Cc1ccccc1)C2)Nc1c(F)cccc1F	0.8	1.3	2*	8	24
CN(CC(=O)OCC(=O)NCC(F)(F)F)S(=O)(=O)c1ccc(Cl)cc1	0.9	1	1.1	3	6
CCOC(=O)C1=C(C)N(CCCC(=O)O)C(=O)NC1c1ccc([N+](=O)[O-])cc1 (centres undefined)	0.9	0.9	0.9	17	12
O=C(Nc1cccn(Cc2cccc(F)c2)c1=O)NC1CCCCC1	0.5	0.9	0.7	15	50*
CN(C)/C=C1/Oc2c(ccc3ccccc23)C1=O	0.7	0.8	0.4	3	32
C=C1c2ccccc2NC(=O)N1c1ccc(OC)cc1	0.8	1.7	2.5*	15	18
Cc1ccc(C)c(-n2c3nc(=O)[nH]c(=O)c-3cc3cc([N+](=O)[O-])ccc32)c1	0.3	0.6	0.5	33	67*
CC1=C(C(=O)Nc2ccccc2C)C2(CCCCC2)C(C(N)=O)C(=S)N1 (centres undefined)	0.9	1.5	2*	18	10
CSc1sc2ccccc2[n+]1CCCS(=O)(=O)[O-]	0.9	1.4	2*	6	8
O=[N+]([O-])c1cccc(/C=N/n2c(C3CCCCC3)n[nH]c2=S)c1	0.7	0.9	0.9	-35	26
Cn1cc(/C=N\O)nc2c(=O)n(-c3ccccc3)c(=O)nc1-2	0.7	0.8	0.4	8	34
CS/C(N)=N/N=C/c1ccc([N+](=O)[O-])cc1	1	1.6	2.5*	6	3
Clc1cccc(Cl)c1/C=N\Nc1nccs1	1	1	1	7	1
CCC(=O)NNc1ccc(Br)cc1	1	2*	2.8*	7	-2
O=C(NCCc1c[nH]c2ccccc12)C(=O)NCC1OCCCN1S(=O)(=O)c1cc(F)ccc1F (centres undefined)	0.8	0.8	0.9	2	22
Cc1cccc(NC(=O)CCC(=O)OCC(=O)c2ccc(Oc3ccc([N+](=O)[O-])cc3)cc2)c1	0.3	1	1	-2	67*
O=C(NNC(=S)NC(=O)c1cccs1)c1cccnc1	0.4	1	1	-2	57*
Cc1ccc(N=Nc2c(N)[nH]n3c(=O)cc(-c4ccccc4)nc23)cc1	0.4	0.7	0.9	-1	62*
CNC(=O)CNC(=O)Nc1ccc(Cl)c(Cl)c1	0.3	1	1	7	67*
